One may read the inhibition as the relative decrease from the control value, in per cent. In general, pKi refers to −log10 of the Ki, conventionally taken in molar units. A high value points to a low Ki. Usually pEC50 stands for the negative decadic logarithm of the EC50, by convention in mol/L. For orientation: pIC50 means the negative decadic logarithm of the IC50, by convention in mol/L.

pEC50, pIC50, pKi: −log10 of the molar value.

The values below come from ChEMBL document CHEMBL4665773, “Structure activity relationship exploration of 5-hydroxy-2-(3-phenylpropyl)chromones as a unique 5-HT receptor antagonist scaffold” (Bioorg Med Chem Lett, 2020).

The target in test [1] is T1, 5-hydroxytryptamine receptor 2B (Homo sapiens, UniProt P41595). As to the kind of experiment: Antagonist activity at 5HT2B receptor (unknown origin) at 10 uM by radioligand binding assay relative to control.
Test [2] has as its target T1, 5-hydroxytryptamine receptor 2B. As to the kind of experiment: Antagonist activity at 5HT2B receptor (unknown origin) by radioligand binding assay.
In test [3] the target is T2, 5-hydroxytryptamine receptor 2C (Homo sapiens) (UniProt P28335).
T2 sequence (whole entry): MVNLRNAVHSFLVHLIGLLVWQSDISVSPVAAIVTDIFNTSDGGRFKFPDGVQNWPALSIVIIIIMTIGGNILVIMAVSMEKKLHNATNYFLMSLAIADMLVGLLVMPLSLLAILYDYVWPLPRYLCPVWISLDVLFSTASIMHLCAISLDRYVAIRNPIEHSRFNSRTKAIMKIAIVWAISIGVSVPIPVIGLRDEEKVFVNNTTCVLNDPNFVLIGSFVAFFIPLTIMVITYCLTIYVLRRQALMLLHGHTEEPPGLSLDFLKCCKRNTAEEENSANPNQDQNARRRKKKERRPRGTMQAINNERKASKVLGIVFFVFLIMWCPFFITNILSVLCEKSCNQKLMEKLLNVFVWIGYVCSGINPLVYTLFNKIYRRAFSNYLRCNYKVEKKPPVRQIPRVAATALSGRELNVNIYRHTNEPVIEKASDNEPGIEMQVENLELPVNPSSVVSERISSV
The test can be described thus: Antagonist activity at 5HT2C receptor (unknown origin) 10 uM by radioligand binding assay relative to control.

Test [4] concerns the target 5-hydroxytryptamine receptor 2A (Homo sapiens) (UniProt P28223). As to the kind of experiment: Antagonist activity at 5HT2A receptor (unknown origin) at 10 uM by radioligand binding assay relative to control.
Test [5] deals with T3, 5-hydroxytryptamine receptor 2C (Homo sapiens, UniProt P28335).
T3 sequence (P28335 whole entry): T2 sequence (whole entry)
As to the kind of experiment: Antagonist activity at 5HT2C receptor (unknown origin) by radioligand binding assay.

For test [6], the target named is T1, 5-hydroxytryptamine receptor 2B. The test can be described thus: Agonist activity at 5-HT2B receptor (unknown origin) assessed as maximal response at 10 uM by calcium mobilization assay relative to 3 nM 5-HT. Format: functional. The procedure, abridged: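 Calcium mobilization read-out of agonism at 5-HT2B, with 5-HT as the reference agonist. Potency is expressed as pEC50. Maximal response to test compound at 10 μM is expressed relative to the maximal response to 5-HT at 3.0 nM.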
In general terms: Calcium assays in cells follow changes in intracellular calcium, usually with a dye or a luminescent sensor.

For test [7] the target is unchanged. The test can be described thus: Agonist activity at 5-HT2B receptor (unknown origin) by calcium mobilization assay. Format: functional.
Test [8] has the same target. As to the kind of experiment: Antagonist activity at 5-HT2B receptor (unknown origin) assessed as inhibition of 5HT-indued response by calcium mobilization assay. Format: functional. The procedure, abridged:
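Antagonist mode of the 5-HT2B calcium mobilization assay: 5-HT at 1.6 nM was challenged with various concentrations of test compound. Inhibition is expressed as pIC50.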

T1 sequence (P41595 whole entry): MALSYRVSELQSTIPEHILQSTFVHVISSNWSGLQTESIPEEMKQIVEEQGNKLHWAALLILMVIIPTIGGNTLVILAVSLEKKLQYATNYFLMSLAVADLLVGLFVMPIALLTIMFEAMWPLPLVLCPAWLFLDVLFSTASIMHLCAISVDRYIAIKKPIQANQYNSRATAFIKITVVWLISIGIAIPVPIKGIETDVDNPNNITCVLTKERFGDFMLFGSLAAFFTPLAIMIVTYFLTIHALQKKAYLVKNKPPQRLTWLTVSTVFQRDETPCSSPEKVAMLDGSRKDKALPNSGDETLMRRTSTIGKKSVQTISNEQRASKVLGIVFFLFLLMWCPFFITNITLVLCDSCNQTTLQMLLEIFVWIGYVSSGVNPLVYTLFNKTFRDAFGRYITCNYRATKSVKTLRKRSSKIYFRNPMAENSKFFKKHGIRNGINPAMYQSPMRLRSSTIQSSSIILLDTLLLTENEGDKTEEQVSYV
Chain of 5-hydroxytryptamine receptor 2A (Homo sapiens) (P28223 whole entry): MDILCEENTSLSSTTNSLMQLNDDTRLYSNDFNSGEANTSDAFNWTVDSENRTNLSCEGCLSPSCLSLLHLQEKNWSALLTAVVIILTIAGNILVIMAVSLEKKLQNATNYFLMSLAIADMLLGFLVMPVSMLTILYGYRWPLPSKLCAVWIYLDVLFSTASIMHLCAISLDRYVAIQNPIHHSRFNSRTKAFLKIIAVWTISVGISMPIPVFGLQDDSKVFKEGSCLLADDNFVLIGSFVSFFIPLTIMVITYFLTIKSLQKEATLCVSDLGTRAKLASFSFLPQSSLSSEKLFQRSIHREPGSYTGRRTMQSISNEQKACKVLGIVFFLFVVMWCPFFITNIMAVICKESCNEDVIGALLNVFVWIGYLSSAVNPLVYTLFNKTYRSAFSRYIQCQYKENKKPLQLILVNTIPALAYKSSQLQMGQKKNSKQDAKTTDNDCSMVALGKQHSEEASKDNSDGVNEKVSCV

Turning to `O=c1cc(CCCc2cccc(F)c2)oc2cccc(O)c12`, the figures for the inhibition in test [1] (filed as antagonist), in test [3] (filed as antagonist) and in test [4] were 52.7%, 44.4% and 8.4%, respectively. In addition, the pKi in test [2] is 5.60.
In the case of `Cc1cccc(CCCc2cc(=O)c3c(O)cccc3o2)c1`, the inhibition turned out to be 57.7% in test [1] (filed as antagonist), 59.4% in test [3] (filed as antagonist) and 14.4% in test [4]. Besides, the pKi was 5.50 in test [5] and 5.70 in test [2].
`O=c1cc(CCCc2ccc(F)cc2)oc2cccc(O)c12`: the figures for the inhibition in test [1] (filed as antagonist), in test [3] and in test [4] were 49.2%, 33.9% and 14.2%, respectively.
For the compound `O=c1cc(CCCc2cccc(C(F)(F)F)c2)oc2cccc(O)c12`, the inhibition is 65.8% in test [1] (filed as antagonist), 43.5% in test [3] (filed as antagonist) and 8.7% in test [4]. In test [2], the pKi is 6.00.
As to `N#Cc1cccc(CCCc2cc(=O)c3c(O)cccc3o2)c1`, the inhibition in test [1] (filed as antagonist) was 91.1%; in test [3], 15.5%; in test [4] it was 7.2%. Further, the Rmax in test [6] stood at 12%. Besides, the pEC50 in test [7] is 6.30. In test [8], the pIC50 was 5.20. In test [2], this compound showed a pKi of 7.10.
As to `O=c1cc(CCCc2ccc(OC(F)(F)F)cc2)oc2cccc(O)c12`, the inhibition in test [1] is 35.3%; in test [3] it was 32.6%; in test [4], -5%.
For the compound `COc1cccc(CCCc2cc(=O)c3c(O)cccc3o2)c1`, the inhibition is 69.3% in test [1] (filed as antagonist), 67.4% in test [3] (filed as antagonist) and 9.8% in test [4].
`O=c1cc(CCCc2ccc(C(F)(F)F)cc2)oc2cccc(O)c12`: the inhibition stood at 50% in test [1] (filed as antagonist), 36% in test [3] and 19.5% in test [4]. The compound also showed a pKi in test [2] of 5.60.
Turning to `O=c1cc(CCCc2ccc(Cl)cc2)oc2cccc(O)c12`, the figures for the inhibition in test [1] (filed as antagonist), in test [3] and in test [4] were 50.4%, 35.8% and 9.3%, respectively. Also, the pKi in test [2] is 5.60.
For the compound `Cc1ccc(CCCc2cc(=O)c3c(O)cccc3o2)cc1`, the inhibition in test [1] (filed as antagonist) worked out at 50%; in test [3] (filed as antagonist) it was 51.2%; in test [4] it was 17.2%. The pKi is 5.50 in test [5] and 5.80 in test [2].
For the compound `O=c1cc(CCCc2cccc(Cl)c2)oc2cccc(O)c12`, the inhibition in test [1] (filed as antagonist) is 61.7%; in test [3] (filed as antagonist), 44.8%; in test [4], 13.9%. The same compound had a pKi in test [2] of 5.70.
With `COc1ccc(CCCc2cc(=O)c3c(O)cccc3o2)cc1`, the inhibition in test [1] (filed as antagonist) is 75.3%; in test [3] (filed as antagonist), 87.9%; in test [4], -1.6%.
